TDP2 absorb: human TDP2 enzyme inhibitors, primary screen, biochemical, epi absorbance, recombinant enzyme; T5PNP hydrolysis, p-nitrophenol absorbance 415 nm; 370,000 tested, 0.34% active; inhibition, % at 12.8 µM; Tyrosyl-DNA phosphodiesterase 2 (Homo sapiens), O95551; AID 720702, 2013;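 active = inhibition above the mean of all tested compounds plus 3 SD, set per campaign, cut at about 25% in these data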;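 note: 0% = DMSO with enzyme and 100% = buffer with substrate but no TDP2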
Target sequence (O95551 whole entry, looked up): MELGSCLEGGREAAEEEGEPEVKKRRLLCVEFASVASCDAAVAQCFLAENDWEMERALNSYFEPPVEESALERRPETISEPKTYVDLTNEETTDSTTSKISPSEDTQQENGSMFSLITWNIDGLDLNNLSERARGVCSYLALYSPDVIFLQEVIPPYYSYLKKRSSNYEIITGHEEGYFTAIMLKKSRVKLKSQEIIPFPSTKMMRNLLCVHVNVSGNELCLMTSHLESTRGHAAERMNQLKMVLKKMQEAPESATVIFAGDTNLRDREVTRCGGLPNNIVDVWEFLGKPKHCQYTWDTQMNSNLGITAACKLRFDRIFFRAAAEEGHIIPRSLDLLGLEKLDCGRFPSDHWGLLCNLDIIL
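System: recombinant human TDP2 / Amount: 120 nM TDP2 per well / Also added: 5 mM T5PNP chromogenic substrate / Doses: 12.8 µM single point, 1% DMSO / Incubation: 2 h at 37 °C / Detection: p-Nitrophenol epi absorbance / Evaluation: % inhibition relative to enzyme-containing and enzyme-free wells / Repeats: singlicate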
PAD4 inh: human PAD4 inhibitors, primary screen, biochemical, fluorescence polarization, 1536-well format | Protein-arginine deiminase type-4 (Homo sapiens), Q9UM07 | 330,000 tested, 0.41% active | inhibition, % at 6.36 µM | recombinant PAD4, RCA probe fluorescence polarization;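 active = percent inhibition above a cutoff equal to the mean of all tested compounds plus 3 SD, cut at about 15% in these data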;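 note: 0% = PAD4 with RCA probe and DMSO and 100% = probe without PAD4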
PRMT1 inh: PRMT1 methyltransferase inhibitors, primary screen, biochemical, fluorescence polarization; recombinant PRMT1, activity-based probe fluorescence polarization; Protein arginine N-methyltransferase 1 (Homo sapiens), Q99873; inhibition, % at 2.79 µM; 370,000 tested, 1.3% active;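 active = inhibition above about 21% made by adding two undisclosed values, limit read from the data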
Target sequence (Q99873 whole entry, looked up): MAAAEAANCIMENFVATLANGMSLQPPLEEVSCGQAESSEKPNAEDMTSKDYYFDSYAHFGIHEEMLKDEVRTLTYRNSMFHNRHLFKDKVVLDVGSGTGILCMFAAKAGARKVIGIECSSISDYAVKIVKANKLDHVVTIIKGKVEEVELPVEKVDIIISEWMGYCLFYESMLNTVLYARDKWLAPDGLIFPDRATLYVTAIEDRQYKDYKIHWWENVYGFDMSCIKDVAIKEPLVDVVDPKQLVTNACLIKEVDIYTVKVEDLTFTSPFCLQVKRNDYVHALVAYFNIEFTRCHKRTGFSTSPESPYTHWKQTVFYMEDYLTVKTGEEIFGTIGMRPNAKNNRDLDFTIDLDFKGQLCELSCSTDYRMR
GSTO1 inh: inhibitors of recombinant GSTO1, primary screen, counter-screen for RBBP9 inhibitor project, biochemical, fluorescence polarization; Glutathione S-transferase omega-1 (Homo sapiens), P78417; activity-based probe fluorescence polarization; inhibition, % at 5.96 µM; 300,000 tested, 1.1% active;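 active = inhibition above the campaign mean inhibition plus 3 SD, cut at about 35% in these data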;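 note: 0% = GSTO1-1 with DMSO and 100% = wells lacking GSTO1-1 enzyme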
Apaf1 inhib: inhibitors of human Apaf-1 apoptosome, primary screen, biochemical, DEVD-Rh110 fluorescence, uHTS; 330,000 tested, 0.71% active; reconstituted apoptosome caspase-3 activity; AID 489030, 2010; inhibition, % at 20 µM; active = inhibition of at least 40% at 20 µM;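 note: plate controls were DMSO wells for no effect and DEVD-CHO caspase inhibitor wells for full effect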
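System: Apoptosome proteins | Medium: Hepes pH 7.5 with detergent and BSA | Also added: Cytochrome c trigger plus (Z-DEVD)2-Rh110 caspase-3 substrate | Incubation: 30 min compound preincubation, 50 min activation, room temperature | Detection: Rhodamine 110 fluorescence at Ex 480/Em 540 nm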
GSTO1 confirm: GSTO1 inhibitor hit confirmation, counter-screen for RBBP9 inhibitor project, biochemical, fluorescence polarization, triplicate; shares compounds with GSTO1 inh; recombinant GSTO1, probe fluorescence polarization; inhibition, % at 5.96 µM; 2,400 tested, 54% active; AID 2176, 2009;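 active = inhibition above the primary screen's cutoff, its mean inhibition plus 3 SD, cut at about 35% in these data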;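 note: loss of polarization as inhibitors block binding of rhodamine sulfonate ester activity probe; 0% = GSTO1 with DMSO and 100% = wells lacking GSTO1 enzyme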
PAD4 FP conf: human PAD4 inhibitors, confirmation, biochemical, fluorescence polarization | shares compounds with PAD4 inh | recombinant PAD4, RCA probe fluorescence polarization | inhibition, % at 6.36 µM | 1,200 tested, 28% active | AID 488796, 2010;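 active = mean inhibition across replicates above the hit cutoff set by the earlier primary screen, cut at about 15% in these data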;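 note: inhibitors block active-site labeling by the probe so polarization falls; 0% = PAD4 with probe and DMSO and 100% = probe without PAD4 enzyme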
Apaf-1 inh conf: Apaf-1 inhibitors, single-dose retest, confirmation, biochemical, fluorescence, DEVD-Rh110, 20 µM; shares compounds with Apaf1 inhib; 1,800 tested, 25% active; inhibition, % at 20 µM; AID 504614, 2011; reconstituted apoptosome, caspase-3 DEVD-Rh110 fluorescence;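 active = mean inhibition of at least 40% at 20 µM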;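 note: plate controls were DMSO wells for no effect and DEVD-CHO caspase inhibitor control wells for full effect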
Rh110 quench: Rh110 fluorescence interference by putative Apaf-1 inhibitors, confirmation, artefact control for Apaf-1 inhibitor project, biochemical, 20 µM; shares compounds with Apaf1 inhib; quenched caspase reaction; activation (fluorescence interference), % at 20 µM; 1,800 tested, under 10 active;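 active = signal rise of 40% or more at 20 µM, treated as a fluorescence artifact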
TDP2 confirm: human TDP2 enzyme inhibitors, retest, confirmation, biochemical, epi absorbance, recombinant enzyme; shares compounds with TDP2 absorb; 1,100 tested, 22% active; absorbance read-out; inhibition, % at 12.8 µM; in the data active = inhibition above about 25%;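 note: 0% = vehicle with enzyme and 100% = no enzyme buffer only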
Active calls of the source: *; nt = no result given. This is a sample that favours compounds with a hit; in the whole collection about 2.6% have one here.

SMILES | TDP2 absorb | PAD4 inh | PRMT1 inh | GSTO1 inh | Apaf1 inhib | PAD4 FP conf | others
COCCN1C(=O)CCC1(C)c1nnnn1-c1ccc2ccccc2c1 (stereo unspecified) | 0 | nt | 3 | nt | nt | nt
O=c1[nH]c(Nc2ccccc2)cc2cc(Br)ccc12 | 83* | 64* | 12 | 58* | 98* | -6 | GSTO1 confirm=19;TDP2 confirm=58*
CCc1ccccc1NC(=O)c1cccc(NC(=O)/C=C/c2ccco2)c1 | -7 | 0 | 18 | -6 | 10 | nt
CCNc1ccccc1CP(=O)(c1ccccc1)c1ccccc1O (stereo unspecified) | -11 | 11 | 75* | 87* | 87* | nt | GSTO1 confirm=4;Apaf-1 inh conf=12;Rh110 quench=-1
CCCC[C@H]1C2CC(OC(=O)NCCCC(=O)OCC)C(C2)[C@H]2CCCCN21 (stereo partly specified) | 10 | nt | 6 | nt | nt | nt
CCC(CO)Oc1cc(NCc2cc(C)cc(C)c2)c2ncn(C(C)C)c2c1 (stereo unspecified) | -12 | -7 | 1 | nt | 36 | nt
COc1ccc(N2C(=O)CSC23C(=O)N(CC(=O)NC2CCCC2)c2ccccc23)cc1 (stereo unspecified) | 6 | 16* | -2 | -4 | -12 | 14
COCCn1c(N)c(C(=O)OCc2ccccc2)c2nc3ccccc3nc21 | 14 | 5 | -3 | 70* | 94* | nt | GSTO1 confirm=58*;Apaf-1 inh conf=8;Rh110 quench=1
Cc1cc(C)nc(SCC(=O)NC2=NN=C(c3ccc(Br)cc3)CS2)n1 | -8 | 38* | 13 | -9 | 3 | 21*
Cc1cc(=O)n(-c2ccccc2Cl)[nH]1 | 59* | 33* | 2 | 48* | 33 | 4 | GSTO1 confirm=5;TDP2 confirm=10
Cc1ccc(Cc2c(-c3ccc(Br)cc3)nc3ccc(Br)cn23)cc1 | -6 | nt | -3 | nt | nt | nt
Cc1cc(C)nc(Nc2ccccc2F)n1 | -6 | 3 | -3 | -3 | -7 | nt
CCc1nnc(N/N=C\c2ccc(OC(C)=O)c(OC)c2)n1N | 54* | 25* | -1 | 21 | 1 | 0 | TDP2 confirm=4
COC(=O)C1=C(C)N(Cc2cccc(C(F)(F)F)c2)C(=NCc2cc(OC)c(OC)c(OC)c2)NC1c1ccc(F)cc1 (stereo unspecified) | -7 | nt | -2 | nt | nt | nt
O=C1c2cccnc2C(=O)N1CO | 7 | -1 | 2 | -1 | -14 | nt
COc1cc(C2C(C#N)=C(N)Oc3c2c(-c2ccccc2)nn3-c2ccccc2)cc(OC)c1OC (stereo unspecified) | 80* | 12 | 0 | 52* | 16 | nt | GSTO1 confirm=14;TDP2 confirm=10
COC(=O)CCCC1=CC2=C(c3ccccc3)C(=O)C(C)(OC(=O)C3CCCC3)C(=O)C2=CN1CC(C)C (stereo unspecified) | 25* | -16 | 6 | 52* | 41* | nt | GSTO1 confirm=6;Apaf-1 inh conf=19;Rh110 quench=4;TDP2 confirm=14
NC(=O)c1ncc(C(F)(F)F)cc1Oc1cccnc1 | -12 | -4 | 3 | 1 | -7 | nt
Nc1ccc2nc(CCc3ccccc3)[nH]c2c1 | 7 | -3 | 0 | 3 | 1 | nt
O=C1Nc2ccccc2/C1=C\C(=O)c1ccccc1 | -7 | -8 | 13 | -3 | 9 | nt
c1ccc(CN(CCN2CCOCC2)Cc2ccccc2)cc1 | -16 | nt | -3 | nt | nt | nt
CC1=NN(c2ccccc2)C(=O)C1C=Nc1ccc(N(C)C)cc1 (stereo unspecified) | 32* | 51* | 29* | 63* | 38 | 1 | TDP2 confirm=8
Cc1cc(O)c(C=Nc2ccc(N3CCOCC3)cc2)c(C)c1Cl | 37* | 28* | 6 | 3 | 3 | 2 | TDP2 confirm=4
Cc1ccc(-n2nc(C)c3c2OC(N)=C(C#N)C3c2ccc(F)cc2)cc1 (stereo unspecified) | 49* | 43* | -1 | 42* | 3 | -1 | TDP2 confirm=0
C[C@H]1C2CC(OC(=O)Nc3ccc4c(c3)OCO4)C(C2)[C@H]2CCCCN21 (stereo partly specified) | -8 | nt | -10 | nt | nt | nt
SMILES | TDP2 absorb | PAD4 inh | PRMT1 inh | GSTO1 inh | Apaf1 inhib | PAD4 FP conf | others
CC1(C)CC(=O)C(C=Nc2ccc(O)c(N=CC3=C(O)CC(C)(C)CC3=O)c2)=C(O)C1 | -11 | -13 | 8 | 85* | 47* | nt | GSTO1 confirm=67*;Apaf-1 inh conf=17;Rh110 quench=1
O=C1NC[C@@H](CCCCN2CCN(CC3CCCCC3)C(=O)C2=O)N(CCC2CCCCC2)C1=O | -4 | nt | 2 | nt | nt | nt
C/C(=N/NC(=O)c1ccccc1)c1ccc(NC(=O)C(F)(F)F)cc1 | -15 | 0 | -4 | 0 | -11 | nt
COCCn1c(C)cc(/C=C2/SC(=O)N(C(C)C(=O)OC)C2=O)c1C (stereo unspecified) | 1 | 2 | 4 | -4 | -2 | nt
O=C1Cc2ccccc2N1c1ccccc1 | 0 | 2 | 1 | 2 | 11 | nt
CC(=O)c1cccc(-c2ccc3c(=O)[nH]c(Nc4ccccc4)cc3c2)c1 | 57* | -7 | 0 | 49* | 96* | nt | GSTO1 confirm=12;Apaf-1 inh conf=88*;Rh110 quench=8;TDP2 confirm=52*
O=C(O)CCCNc1cc(N2CCN(C(=O)c3ccco3)CC2)c2noc3c2c1C(=O)c1ccccc1-3 | 30* | -7 | 19 | 53* | 60* | nt | GSTO1 confirm=30;Apaf-1 inh conf=28;Rh110 quench=1;TDP2 confirm=27*
CCOc1ccc(NC(=S)Nc2cc(C)[nH]n2)cc1 | -5 | -1 | 5 | 7 | 0 | nt
COc1cccc(/C=N/Nc2nnc(C)n2N)c1O | 41* | 39* | 1 | 41* | 3 | 0 | GSTO1 confirm=1;TDP2 confirm=1
Cc1cc(=O)n(-c2ccc(O)cc2)[nH]1 | 56* | 61* | 6 | 73* | 21 | -3 | GSTO1 confirm=8;TDP2 confirm=15
Cc1ccccc1N(Cc1cc(=O)[nH]c2ccccc12)C(=O)C(C)C | 2 | 6 | 5 | 2 | 8 | nt
O=C(O)/C=C/C(=O)Nc1ccc(O)cc1 | 34* | 60* | 19 | 59* | -22 | 4 | GSTO1 confirm=8;TDP2 confirm=31*

Bioassay records: PubChem, several laboratories
